ChEMBL document CHEMBL1142666, “Novel [2',5'-bis-O-(tert-butyldimethylsilyl)-beta-D-ribofuranosyl]- 3'-spiro-5''-(4''-amino-1'',2''-oxathiole-2'',2" -dioxide) derivatives with anti-HIV-1 and anti-human-cytomegalovirus activity” (J Med Chem, 2005)

Tests used:
Settings in all cases: Homo sapiens
MT4 [1] = assay: Effective concentration required to inhibit HIV-2 ROD in MT-4 cell culture; assay type: functional, cell-based
Procedure, shortened: (§1)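 MT-4 cells (3 × 10^5/mL) infected at ~100 CCID50/mL and mixed with compound dilutions. Cytopathicity read by trypan blue exclusion at day 5. EC50 = concentration giving 50% protection against virus-induced loss of viability.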

HEL [2] = assay: Minimal cytotoxic concentration required to cause microscopically visible alteration of cell morphology in HEL Cells; assay type: functional
Procedure, shortened: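 Uninfected HEL cells exposed to compound. Minimum cytotoxic concentration is the lowest level giving a microscopically detectable change in cell morphology.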

CCRF-CEM [3] = assay: Cytostatic concentration required to inhibit CEM cell proliferation; assay type: functional
Procedure, shortened: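 CEM cells, mock-infected, grown with serial compound dilutions for 4 days. CC50 taken as the concentration that inhibits CEM cell proliferation by 50%.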

CCRF-CEM [4] = assay: Effective concentration required to inhibit HIV-2 ROD in CEM cell culture; assay type: functional, cell-based
Procedure, shortened: (§2)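 CEM cells (4 × 10^5/mL) infected at ~100 CCID50/mL and mixed with compound dilutions. Giant cell formation scored microscopically at day 4. EC50 = concentration inhibiting virus-induced cytopathicity by 50%.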

HEL [5] = assay: Effective concentration required to inhibit HCMV AD-169 in HEL Cells; assay type: functional, cell-based
Procedure, shortened: (§3)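 Confluent HEL cells infected with HCMV at 100 PFU/well. After 1-2 h, residual virus removed and MEM with 2% inactivated FCS added, with compound in duplicate at 5-fold dilution steps. After 7 days at 37 °C in 5% CO2, cells fixed with ethanol and Giemsa-stained; plaques or CPE scored microscopically. IC50 interpolated graphically; mean of two independent experiments.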

HEL [6] = assay: Effective concentration required to inhibit HCMV Davis in HEL Cells; assay type: functional, cell-based; procedure, shortened: as §3
MT4 [7] = assay: Effective concentration required to inhibit HIV-1 IIIB in MT-4 cell culture; assay type: functional, cell-based; procedure, shortened: as §1
HEL [8] = assay: Cytostatic concentration required to inhibit HEL cell proliferation; assay type: functional
Procedure, shortened: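 HEL fibroblasts seeded at 5 × 10^3 cells/well and grown 24 h, then given compound in duplicate. After 3 days at 37 °C in 5% CO2, cell number read on a Coulter counter. CC50 = concentration reducing cell growth by 50%.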

CCRF-CEM [9] = assay: Effective concentration required to inhibit HIV-1 IIIB in CEM cell culture; assay type: functional, cell-based; procedure, shortened: as §2
MT4 [10] = assay: Cytostatic concentration required to inhibit MT-4 cell proliferation; assay type: functional
Procedure, shortened: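 Mock-infected MT-4 cells (3 × 10^5/mL) incubated with compound dilutions for 5 days. Viable cells counted by trypan blue exclusion. CC50 = concentration reducing viable MT-4 cell number by 50%.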

SMILES | EC50 (MT4 [1]) [µM] | MCC (HEL [2]) [µM] | CC50 (CCRF-CEM [3]) [µM] | EC50 (CCRF-CEM [4]) [µM] | EC50 (HEL [5]) [µM] | EC50 (HEL [6]) [µM] | EC50 (MT4 [7]) [µM] | CC50 (HEL [8]) [µM] | EC50 (CCRF-CEM [9]) [µM] | CC50 (MT4 [10]) [µM]
CCNC(=O)NC1=CS(=O)(=O)O[C@@]12[C@@H](CO[Si](C)(C)C(C)(C)C)O[C@@H](n1cc(C)c(=O)n(C)c1=O)[C@@H]2O[Si](C)(C)C(C)(C)C | > 2 | ≥ 3.2 | 4.26 | > 2 | 1.8 | 2 | > 2 | 10 | > 2 | –
Cc1cn([C@@H]2O[C@H](CO[Si](C)(C)C(C)(C)C)[C@@]3(OS(=O)(=O)C=C3NC(=O)NC(=O)c3ccccc3)[C@H]2O[Si](C)(C)C(C)(C)C)c(=O)n(C)c1=O | > 10 | ≥ 80 | 2.29 | > 2 | 1.2 | 0.8 | > 2 | ≥ 200 | > 2 | 3.33
Cc1cn([C@@H]2O[C@H](CO[Si](C)(C)C(C)(C)C)[C@@]3(OS(=O)(=O)C=C3NC(N)=O)[C@H]2O[Si](C)(C)C(C)(C)C)c(=O)n(C)c1=O | > 2 | 16 | 4.36 | > 2 | > 3.2 | 2 | > 2 | 11 | > 2 | 3.7
CCOC(=O)CNC(=O)NC1=CS(=O)(=O)O[C@@]12[C@@H](CO[Si](C)(C)C(C)(C)C)O[C@@H](n1cc(C)c(=O)n(C)c1=O)[C@@H]2O[Si](C)(C)C(C)(C)C | > 2 | 16 | 5.02 | > 2 | > 3.2 | > 3.2 | > 2 | 13 | > 2 | 3.78
Cc1cn([C@@H]2O[C@H](CO[Si](C)(C)C(C)(C)C)[C@@]3(OS(=O)(=O)C=C3NCCC(=O)O)[C@H]2O[Si](C)(C)C(C)(C)C)c(=O)n(C)c1=O | > 50 | 80 | 19.4 | > 10 | > 16 | 8 | > 50 | 34 | > 10 | 11.5
Cc1cn([C@@H]2O[C@H](CO[Si](C)(C)C(C)(C)C)[C@@]3(OS(=O)(=O)C=C3NC(=O)c3ccccc3)[C@H]2O[Si](C)(C)C(C)(C)C)c(=O)n(C)c1=O | > 5 | ≥ 3.2 | 4.91 | > 5 | 1.3 | 1.2 | > 5 | 9.7 | > 5 | 4.9
Cc1cn([C@@H]2O[C@H](CO[Si](C)(C)C(C)(C)C)[C@@]3(OS(=O)(=O)C=C3NC(=O)C(N)=O)[C@H]2O[Si](C)(C)C(C)(C)C)c(=O)n(C)c1=O | > 2 | ≥ 16 | 9.96 | > 10 | 6.5 | 6.5 | 0.057 | 14.5 | 0.028 | 9.59
Cc1cn([C@@H]2O[C@H](CO[Si](C)(C)C(C)(C)C)[C@@]3(OS(=O)(=O)C=C3NC(=O)C(=O)O)[C@H]2O[Si](C)(C)C(C)(C)C)c(=O)n(C)c1=O | > 10 | 400 | 72.6 | > 50 | > 80 | 36 | 1.3 | 146 | 0.23 | 31.1
COC(=O)CNC1=CS(=O)(=O)O[C@@]12[C@@H](CO[Si](C)(C)C(C)(C)C)O[C@@H](n1cc(C)c(=O)n(C)c1=O)[C@@H]2O[Si](C)(C)C(C)(C)C | > 125 | ≥ 400 | 96 | > 125 | > 400 | > 400 | 1.61 | 160 | 0.6 | 105
CC(=O)NC1=CS(=O)(=O)O[C@@]12[C@@H](CO[Si](C)(C)C(C)(C)C)O[C@@H](n1cc(C)c(=O)n(C)c1=O)[C@@H]2O[Si](C)(C)C(C)(C)C | > 5 | ≥ 80 | 25.7 | > 25 | 40 | > 16 | > 5 | > 200 | > 25 | 10.7
Cc1cn([C@@H]2O[C@H](CO[Si](C)(C)C(C)(C)C)C3(OS(=O)(=O)C=C3N)[C@H]2O[Si](C)(C)C(C)(C)C)c(=O)[nH]c1=O (some centres not stated) | > 10 | – | – | > 10 | – | – | – | – | – | 12
Cc1cn([C@@H]2O[C@H](CO[Si](C)(C)C(C)(C)C)[C@@]3(OS(=O)(=O)C=C3NCC(=O)O)[C@H]2O[Si](C)(C)C(C)(C)C)c(=O)n(C)c1=O | > 10 | 300 | 65 | > 10 | ≥ 50 | 32 | > 10 | 136 | > 10 | 30
Cc1cn([C@@H]2O[C@H](CO[Si](C)(C)C(C)(C)C)[C@@]3(OS(=O)(=O)C=C3N)[C@H]2O[Si](C)(C)C(C)(C)C)c(=O)n(C)c1=O | > 250 | – | – | > 250 | – | – | 0.06 | – | 0.04 | 230
CCOC(=O)NC(=O)NC1=CS(=O)(=O)O[C@@]12[C@@H](CO[Si](C)(C)C(C)(C)C)O[C@@H](n1cc(C)c(=O)n(C)c1=O)[C@@H]2O[Si](C)(C)C(C)(C)C | > 2 | 16 | 3 | > 2 | 2.3 | 1.8 | > 2 | 14 | > 2 | –
Cc1cn([C@@H]2O[C@H](CO[Si](C)(C)C(C)(C)C)[C@@]3(OS(=O)(=O)C=C3NCCC(=O)OCc3ccccc3)[C@H]2O[Si](C)(C)C(C)(C)C)c(=O)n(C)c1=O | > 250 | ≥ 400 | > 250 | > 250 | > 400 | > 400 | > 250 | > 200 | > 250 | > 250
Cc1cn([C@@H]2O[C@@H]3COC4(O)CS(=O)(=O)O[C@@]34[C@H]2O[Si](C)(C)C(C)(C)C)c(=O)[nH]c1=O (some centres not stated) | > 100 | – | > 100 | > 100 | – | – | > 100 | – | > 100 | > 100
Cc1cn([C@@H]2O[C@@H]3COC4(O)CS(=O)(=O)O[C@@]34[C@H]2O)c(=O)[nH]c1=O (some centres not stated) | > 100 | – | > 100 | > 100 | – | – | > 100 | – | > 100 | > 100
Cc1cn([C@@H]2O[C@H](CO[Si](C)(C)C(C)(C)C)[C@@]3(OS(=O)(=O)C=C3NCC(=O)OCc3ccccc3)[C@H]2O[Si](C)(C)C(C)(C)C)c(=O)n(C)c1=O | > 250 | ≥ 400 | > 250 | > 250 | > 400 | > 400 | – | > 200 | 6.7 | > 250
